Results pooled from the literature.
Compare with care: the assays were run in different laboratories.
Target: NT-3 growth factor receptor (NTRK3, Homo sapiens, UniProt Q16288)

Compound	read-out	method	concentration	remaining binding [%]
Cc1cnn2ncc(-c3ccnc(N(C)C)n3)c2c1	binding	–	1 µM	73
O=C(NCC1CCOCC1)c1n[nH]cc1NC(=O)c1c(F)cccc1F	binding	competition with immobilised ligand	1 µM	98
CN(C)c1nccc(-c2cnc3ncccn23)n1	binding	–	1 µM	78
CN1CCN(c2cnc3c(C4CCN(C(=O)c5ccc(OC(F)(F)F)cc5N)CC4)ncnc3c2)CC1	cell-free assay	competition with immobilised ligand	1 µM	100
CNC(=O)[C@@H]1CC[C@@H](n2c(-c3ccc4cnccc4c3)nc3ccc(C(=O)NCc4cccc(C(N)=O)c4)cc32)C1	binding	competition with immobilised ligand	1 µM	100
CC(=O)N1CCC(c2ccc(C(=O)NC(=N)N)cc2C(F)(F)F)CC1	cell-free assay	competition with immobilised ligand	1 µM	100
COc1cnc(Nc2cccc(S(N)(=O)=O)c2)nc1N1CCN(c2ccccc2)CC1	binding	competition with immobilised ligand	1 µM	61
Cc1cnc(Nc2ccc(C(=O)N3CCC(N4CCCC4)CC3)cc2)nc1-c1cc2ccccc2s1	binding	competition with immobilised ligand	1 µM	16
Nc1ncc2c(n1)-c1c([nH]c3ccc(C#CC4CC4)cc13)CCCC2	binding	competition with immobilised ligand	1 µM	99
F[C@@H]1CCN(c2nccc(-c3cnn4ncccc34)n2)C1	binding	–	1 µM	100
C[C@H](NC(=O)c1cnc2n1[C@](C)(Cc1ccc(C#N)cc1)C(=O)N2c1cc(Cl)c(F)c(Cl)c1)C(=O)NC1(c2ccccn2)CC1	cell-free assay	competition with immobilised ligand	1 µM	100
O=C(NCCCN1CCOCC1)c1ccc(Nc2ncc(Cl)c(-c3ccc(Cl)s3)n2)cc1	binding	competition with immobilised ligand	1 µM	46
CN(CCCC(F)(F)F)c1nccc(-c2cnn3ncccc23)n1	binding	–	1 µM	100
O=C(Nc1cccnn1)N1CC(C/C=C/c2cncc(Oc3ccc(C(F)(F)F)cn3)n2)C1	cell-free assay	competition with immobilised ligand	1 µM	85
C[C@@H](c1ccc(-n2cnc3c(N)ncnc32)cc1)N1CCc2nn(C)c(Cc3ccccc3)c2C1=O	binding	competition with immobilised ligand	0.1 µM	40
O=C(c1ccc(Nc2nccc(-c3cc4ccccc4s3)n2)cc1)N1CCC(N2CCCC2)CC1	binding	competition with immobilised ligand	1 µM	71
N[C@H]1CCN(c2nccc(-c3cnn4ncccc34)n2)C1	binding	–	1 µM	85
CO[C@@H](C)c1c(Nc2ccc([C@H](N(C)C(=O)C3CCS(=O)(=O)CC3)C(F)(F)F)cc2)cnc2cc(Cl)nn12	cell-free assay	competition with immobilised ligand	1 µM	100
COc1ccnn2ncc(-c3ccnc(N(C)C)n3)c12	binding	–	1 µM	81
C=CC(=O)N1CCC(C(=O)NCC(=O)N2CCN(c3nc(-c4cnc(N)nc4C(F)F)nc(N4CCOCC4)n3)CC2)CC1	binding	competition with immobilised ligand	1 µM	86
Cn1cc(Cl)c2c(Oc3c(F)cc(Nc4cc(Cl)nc(N)n4)cc3F)ccnc21	cell-free assay	competition with immobilised ligand	0.1 µM	76
C[C@H]1CCN(c2nccc(-c3cnn4ncccc34)n2)C1	binding	–	1 µM	63
